Source: paper PMC4779681 (Journal of immunology (Baltimore, Md. : 1950), 2016)

Columns and labels:
[1] = system: OT-I T cells; assay: In vitro OVA APL OT-I stimulation; format: cell-based, mouse; details: for hnRNPLL expression: OT-I cells primed with peptide 3 days in vitro (0.1 μM)
[2] = system: OT-I T cells; assay: Secondary effectors after N4 OVA peptide footpad rechallenge; format: in vivo, mouse; details: for CD45RB^hi frequency, secondary effectors: N4 OVA peptide 10 μg per hind foot pad, draining popliteal LN, 5 days later; for CD62L^lo frequency, CD45RB^lo vs CD45RB^hi fraction: CD45RB^lo vs respective CD45RB^hi population
[3] = system: OT-I T cells; assay: OT-I primary effector and memory populations after LM-OVA APL infection; format: in vivo, mouse; details: for Memory OT-I cells (frequency/number) in pooled secondary lymphoid organs: LM-N4 OVA or LM-V4 OVA infection, week 4-5 post infection, Thy1.1 enrichment; for CD45RB^hi frequency, primary effectors: OT-I in blood, day 7 post LM infection; for CD45RB^hi frequency, memory cells: OT-I in secondary lymphoid tissue, 4 weeks post LM infection; for IL-2 expression by primary effectors: day 7 primary effectors; for Memory phenotype markers CD44, CD127, CD69, Granzyme B: memory OT-I cells primed by LM-OVA APL
Summary of the method: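 OT-I donor cells (1.0 × 10⁴, Thy1.1⁺, in PBS) given i.v. to CD45.1⁺ male hosts; 10⁴ CFU LM-OVA APL i.p. 24 h later. Day 7: blood with RBC lysis, gated CD8⁺CD44^hiThy1.1⁺. Week 4 (day 28–35): spleen plus pooled LNs, anti-Thy1.1 PE/anti-PE bead enrichment. Cytokines by intracellular staining after 5 h at 37 C with 1 μM N4 OVA peptide plus GolgiPlug. Counts by counting beads.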

[4] = system: OT-I T cells; assay: Sorted Q4 OVA primed OT-I cells transferred and rechallenged with N4 OVA peptide; format: in vivo, mouse; details: N4 OVA peptide rechallenge in naïve congenic hosts, day 5, p=0.0012
Summary of the method: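 OT-I splenocytes (3×10⁶) were primed for 3 days with 0.1 μM Q4 OVA peptide, 0.1 μg/mL anti-CD28 and 10 ng/mL IL-2. Dead cells were removed, then cells were cultured overnight in 10 ng/mL IL-15. Live CD8⁺CD44^hiThy1.1⁺ cells were sorted into CD45RB^hi/lo, transferred to naïve congenic hosts and rechallenged with N4 OVA peptide. CD45RB was assessed 5 days later; 2–3 independent experiments.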

[5] = system: OT-I T cells; format: in vivo, mouse; details: vs N4 OVA primed
Summary of the method: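 Memory mice, OT-I-transferred and LM-infected, received full-thickness tail and ear skin grafts expressing N4 OVA on the dorsal thorax 5 weeks post infection. Draining LN OT-I cells were counted with counting beads on day 5 post graft. Fold expansion was taken from day 0 to day 5.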

[6] = system: OT-I T cells; details: between N4 and V4 OVA; cited from earlier work

Sequence | hnRNPLL expression [1] | CD45RB^hi frequency, secondary effectors [2] [%] | CD62L^lo frequency, CD45RB^lo vs CD45RB^hi fraction ([2]; secondary effectors) | Memory OT-I cells (frequency/number) in pooled secondary lymphoid organs [3] | CD45RB^hi frequency, primary effectors [3] [%] | CD45RB^hi frequency, memory cells [3] [%] | IL-2 expression by primary effectors [3] | Memory phenotype markers CD44, CD127, CD69, Granzyme B [3] | other results
SIINFEKL [N4 OVA] | increased | 30.2±3.39 | greater frequency | 8.0×10^4±3.3×10^4 | 48.9±2.2 | 54.7±6.76 | similarly low levels of IL-2 | high levels of CD44 and CD127, and low levels of CD69 and Granzyme B | Nur77 and CD69 expression, CD45RB^hi vs CD45RB^lo cells ([1]; V4 OVA Tm cells restimulated 5 h with N4 OVA or OVA APL, 0.1 μM): significantly greater in CD45RB^hi cells
SIIQFEKL [Q4 OVA] | – | – | – | – | – | – | – | – | Proliferation of sorted CD45RB^hi vs CD45RB^lo cells [4]: proliferated to a significantly greater number
SIIVFEKL [V4 OVA] | not induced | 19.6±1.96 | greater frequency | 1.3×10^3±5.3×10^2 | 68.7±3.6 | 79.3±3.4 | similarly low levels of IL-2 | high levels of CD44 and CD127, and low levels of CD69 and Granzyme B | PD-1 expression in CD45RB^lo fraction ([2]; secondary effectors): significantly upregulated; IL-2Rβ (CD122) expression ([2]; secondary effectors, CD45RB^lo vs CD45RB^hi): significantly lower; CD62L^lo frequency within CD45RB^lo population ([2]; secondary effectors, V4 OVA vs N4 OVA primed CD45RB^lo): slightly smaller frequency; IFN-γ^+ or TNF^+ frequency, CD45RB^lo vs CD45RB^hi ([2]; secondary effectors, high affinity rechallenge): did not possess greater frequencies; Loss of CD45RB^hi cells relative to resting memory ([2]; secondary effectors, vs N4 OVA primed): significantly greater; IL-2Rα (CD25) expression, CD45RB^lo cells ([2]; vs CD45RB^hi cells and N4 OVA primed CD45RB^lo cells): significantly higher levels; Fold expansion of memory cells post graft ([5]; day 0 to day 5 post N4 OVA skin graft): greater fold expansion; Number of OT-I cells recovered in draining lymph nodes ([5]; day 5 post N4 OVA skin graft): fewer; Range in relative functional avidity [6]: 680 fold; Fold lower frequency of CD8^+ OT-I effectors in blood vs N4 OVA priming ([3]; day 7 post LM infection (10^4 CFU i.p.), 10^4 OT-I transferred): ~ 80 fold; Fold lower frequency of memory OT-I cells vs N4 OVA priming ([3]; secondary lymphoid organs, memory, LM infection): 61 fold
